Data taken from ChEMBL document CHEMBL1147968, “Novel lbeta-methylcarbapenems having cyclic sulfonamide moieties: synthesis and evaluation of in vitro antibacterial activity” (2007).
≈ marks a conversion by molar mass, not a printed value.

What was measured:
Assay type in all cases: functional
Staphylococcus = experiment: Antibacterial activity against coagulase negative Staphylococcus after 18 to 24 hrs by agar dilution method
Summary of the method: (§1)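 Agar dilution on test agar holding serial twofold dilutions of compound. Overnight tryptosoy broth cultures were diluted in the same broth to about 10⁶ cells/mL and spotted with an inoculating device. Plates were incubated at 37 °C for 18–20 h.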

Streptococcus agalactiae = experiment: Antibacterial activity against Streptococcus agalactiae 32 after 18 to 24 hrs by agar dilution method
Summary of the method: (§2)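 MICs were determined by agar dilution on test agar. An overnight tryptosoy broth culture was diluted in the same broth to about 10⁶ cells/mL and spotted with an inoculating device onto agar containing serial twofold dilutions of compound. Plates were incubated at 37 °C for 18–20 h, and the MIC was the lowest concentration with no visible growth.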

Streptococcus pneumoniae = experiment: Antibacterial activity against Streptococcus pneumoniae 0025 after 18 to 24 hrs by agar dilution method; summary of the method: as §2
Streptococcus pyogenes = experiment: Antibacterial activity against Streptococcus pyogenes 9889 after 18 to 24 hrs by agar dilution method; summary of the method: as §1
Citrobacter freundii = experiment: Antibacterial activity against Citrobacter freundii 323 after 18 to 24 hrs by agar dilution method; summary of the method: as §2
Enterococcus faecalis = experiment: Antibacterial activity against Enterococcus faecalis 2347 after 18 to 24 hrs by agar dilution method; summary of the method: as §2
Klebsiella pneumoniae = experiment: Antibacterial activity against Klebsiella pneumoniae 523 after 18 to 24 hrs by agar dilution method; summary of the method: as §2
Escherichia coli = experiment: Antibacterial activity against Escherichia coli 04 after 18 to 24 hrs by agar dilution method; summary of the method: as §2
Serratia marcescens = experiment: Antibacterial activity against Serratia marcescens 3349 after 18 to 24 hrs by agar dilution method; summary of the method: as §2
Pseudomonas aeruginosa = experiment: Antibacterial activity against Pseudomonas aeruginosa 5455 after 18 to 24 hrs by agar dilution method; summary of the method: as §2
Staphylococcus aureus = experiment: Antibacterial activity against Staphylococcus aureus 1218 after 18 to 24 hrs by agar dilution method; summary of the method: as §2
Haemophilus influenzae = experiment: Antibacterial activity against Haemophilus influenzae 1210 after 18 to 24 hrs by agar dilution method; summary of the method: as §2
Enterobacter cloacae = experiment: Antibacterial activity against Enterobacter cloacae 34 after 18 to 24 hrs by agar dilution method; summary of the method: as §2
Acinetobacter baumannii = experiment: Antibacterial activity against Acinetobacter baumannii 2289 after 18 to 24 hrs by agar dilution method; summary of the method: as §2

MIC (Staphylococcus): 0.098 µg/mL (≈ 0.206 µM)
MIC (Streptococcus agalactiae): 0.02 µg/mL (≈ 0.0421 µM)
MIC (Streptococcus pneumoniae): 0.02 µg/mL (≈ 0.0421 µM)
MIC (Streptococcus pyogenes): 0.01 µg/mL (≈ 0.0211 µM)
MIC (Citrobacter freundii): 0.049 µg/mL (≈ 0.103 µM)
MIC (Enterococcus faecalis): 6.25 µg/mL (≈ 13.2 µM)
MIC (Klebsiella pneumoniae): 0.049 µg/mL (≈ 0.103 µM)
MIC (Escherichia coli): 0.049 µg/mL (≈ 0.103 µM)
MIC (Serratia marcescens): 0.049 µg/mL (≈ 0.103 µM)
MIC (Pseudomonas aeruginosa): 3.12 µg/mL (≈ 6.58 µM)
MIC (Staphylococcus aureus): 3.12 µg/mL (≈ 6.57 µM)
MIC (Haemophilus influenzae): 6.25 µg/mL (≈ 13.2 µM)
MIC (Enterobacter cloacae): 0.098 µg/mL (≈ 0.206 µM)
MIC (Acinetobacter baumannii): 12.5 µg/mL (≈ 26.3 µM)
Compound: C[C@@H](O)C1C(=O)N2C(C(=O)O)=C(S[C@@H]3CN[C@H](CN4CC(C)(C)NS4(=O)=O)C3)[C@H](C)C12 (some centres undefined)
